Results pooled from the literature.
Compare with care: the assays were run in different laboratories.
Target: Vascular endothelial growth factor receptor 3 (FLT4, Homo sapiens, UniProt P35916)

Cc1cc(C)c(-n2ccn3nc(-c4cccnc4)cc23)cc1NC(=O)c1cc(C#N)cc(S(F)(F)(F)(F)F)c1
remaining binding (cell-free assay; competition with immobilised ligand; 0.1 µM): 77.6%

COc1ccnn2ncc(-c3ccnc(N(C)C)n3)c12
remaining binding (binding; 1 µM): 100%

Nc1ncc2c(n1)-c1c([nH]c3ccc(C#CC4CC4)cc13)CCCC2
remaining binding (binding; competition with immobilised ligand; 1 µM): 100%

C=CC(=O)N1CCC(C(=O)NCC(=O)N2CCN(c3nc(-c4cnc(N)nc4C(F)F)nc(N4CCOCC4)n3)CC2)CC1
remaining binding (binding; competition with immobilised ligand; 1 µM): 96%

CN(C)c1ncc(F)c(-c2cnn3ncccc23)n1
remaining binding (binding; 1 µM): 86%

CCN(CC)CCCCNc1ncc2cc(-c3cc(OC)cc(OC)c3)c(NC(=O)NC(C)(C)C)nc2n1
remaining binding (cell-free assay; competition with immobilised ligand; 1 µM): 6%

C[C@@H]1CN(c2cc(-c3nn(C)c4ccc(OC5(C)CC5)cc34)ncn2)C[C@H](C)O1
remaining binding (cell-free assay; competition with immobilised ligand; 1 µM): 85%

O=C(c1ccc(Nc2ncc(Cl)c(-c3cc4ccccc4s3)n2)cc1)N1CCC(N2CCCC2)CC1
remaining binding (binding; competition with immobilised ligand; 1 µM): 0.7%

N[C@H]1CCN(c2nccc(-c3cnn4ncccc34)n2)C1
remaining binding (binding; 1 µM): 92%

O=C(NCC1CCOCC1)c1n[nH]cc1NC(=O)c1c(F)cccc1F
remaining binding (binding; competition with immobilised ligand; 1 µM): 95%

Cc1nc(N2CC[C@@H](O)C2)ncc1-c1cc(C(F)(F)F)cc2[nH]ncc12
remaining binding (cell-free assay; competition with immobilised ligand; 1 µM): 100%

Cc1cnn2ncc(-c3ccnc(N(C)C)n3)c2c1
remaining binding (binding; 1 µM): 100%

CNC(=O)[C@@H]1CC[C@@H](n2c(-c3ccc4cnccc4c3)nc3ccc(C(=O)NCc4cccc(C(N)=O)c4)cc32)C1
remaining binding (binding; competition with immobilised ligand; 1 µM): 100%

C[C@H]1CCN(c2nccc(-c3cnn4ncccc34)n2)C1
remaining binding (binding; 1 µM): 100%

COc1cnc(Nc2cccc(S(N)(=O)=O)c2)nc1N1CCN(c2ccccc2)CC1
remaining binding (binding; competition with immobilised ligand; 1 µM): 85%

c1cncc(-c2cccc(Nc3nccc(NC4CCCCC4)n3)c2)c1
remaining binding (binding; competition with immobilised ligand; 10 µM): 18%

CCc1ccccc1C(=O)Nc1n[nH]c2c(C)c(F)c(C3C(C#N)=C(C)N(C)C(C)=C3C#N)cc12
remaining binding (cell-free assay; competition with immobilised ligand; 1 µM): 85%

CN(C)c1nccc(-c2cnn3ncccc23)n1
remaining binding (binding; 1 µM): 100%

O=C(c1ccc(Nc2nccc(-c3cc4ccccc4s3)n2)cc1)N1CCC(N2CCCC2)CC1
remaining binding (binding; competition with immobilised ligand; 1 µM): 30%

Nc1c(C(=O)NCc2ccc(C(=O)NCCCC3CCCCC3)cc2)cnn1-c1ccccc1
remaining binding (cell-free assay; competition with immobilised ligand; 0.1 µM): 100%

O=C(NCCCN1CCOCC1)c1ccc(Nc2ncc(Cl)c(-c3ccc(Cl)s3)n2)cc1
remaining binding (binding; competition with immobilised ligand; 1 µM): 0.7%

CNCc1ccccc1-c1csc([C@H](C)Nc2nc(C)nc3cc(OC)c(OC)cc23)c1
remaining binding (cell-free assay; competition with immobilised ligand; 1 µM): 100%
